Assay results from ChEMBL document CHEMBL3792364, “Identification and biological activity of 6-alkyl-substituted 3-methyl-pyridine-2-carbonyl amino dimethyl-benzoic acid EP4 antagonists” (Bioorg Med Chem Lett, 2016).
≈ marks a conversion by molar mass, not a printed value. Calls of active or inactive are those of the source. No cut-off for these calls is given here.

Experiments:
[1] = molecular target: T1, Prostaglandin E2 receptor EP4 subtype (Homo sapiens, UniProt P35408); test: Antagonist activity against human EP4 expressed in HEK293 cells assessed as inhibition of PGE2-stimulated production of cAMP incubated for 20 mins by HTRF assay; format: functional, cell-based
T1 sequence (P35408 whole entry): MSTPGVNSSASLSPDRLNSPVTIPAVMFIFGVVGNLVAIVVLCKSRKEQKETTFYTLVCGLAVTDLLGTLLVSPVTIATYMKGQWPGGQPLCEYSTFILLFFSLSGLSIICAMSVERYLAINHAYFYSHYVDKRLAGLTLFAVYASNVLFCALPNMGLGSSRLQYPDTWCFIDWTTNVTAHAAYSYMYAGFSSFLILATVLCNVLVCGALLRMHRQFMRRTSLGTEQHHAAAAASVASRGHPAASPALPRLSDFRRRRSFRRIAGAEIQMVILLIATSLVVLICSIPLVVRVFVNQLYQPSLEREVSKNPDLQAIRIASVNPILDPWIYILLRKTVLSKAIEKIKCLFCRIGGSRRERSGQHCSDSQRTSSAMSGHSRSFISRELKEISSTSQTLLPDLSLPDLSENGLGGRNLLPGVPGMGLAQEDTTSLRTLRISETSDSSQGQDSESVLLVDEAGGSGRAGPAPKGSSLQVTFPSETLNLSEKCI

[2] = molecular target: Prostaglandin F2-alpha receptor (Homo sapiens) (UniProt P43088); test: Inhibition of prostaglandin FP receptor (unknown origin) at 10 uM
Outline: (§1)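 Off-target selectivity panel covering 13 receptors, four ion channels, one transporter and one enzyme, plus prostanoid DP1, FP, IP and TP receptors and COX-1/2. Test concentration 10 µM.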

Cytochrome P450 3A4 [3] = molecular target: T2, Cytochrome P450 3A4 (Homo sapiens, UniProt P08684); test: Inhibition of CYP3A4 (unknown origin); format: ADME
T2 sequence (P08684 whole entry): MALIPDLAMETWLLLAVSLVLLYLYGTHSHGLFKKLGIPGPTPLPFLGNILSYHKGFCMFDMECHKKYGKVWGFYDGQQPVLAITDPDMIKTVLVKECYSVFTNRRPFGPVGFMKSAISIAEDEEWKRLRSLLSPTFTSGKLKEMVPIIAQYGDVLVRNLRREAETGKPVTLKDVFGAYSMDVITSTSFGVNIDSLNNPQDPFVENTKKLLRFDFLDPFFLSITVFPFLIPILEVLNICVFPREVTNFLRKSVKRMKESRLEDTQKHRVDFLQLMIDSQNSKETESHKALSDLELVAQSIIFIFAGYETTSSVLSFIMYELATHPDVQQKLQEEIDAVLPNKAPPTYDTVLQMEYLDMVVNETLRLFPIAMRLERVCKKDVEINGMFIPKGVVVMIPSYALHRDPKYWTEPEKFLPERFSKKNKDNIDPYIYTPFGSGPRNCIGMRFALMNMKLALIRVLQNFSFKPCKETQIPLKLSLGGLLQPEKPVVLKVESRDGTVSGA
Outline: (§2)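 Inhibition of CYP1A2, 2B6, 2C19, 2C8, 2C9, 2D6 and 3A4 tested in vitro at concentrations up to 10 µM.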

[4] = molecular target: Prostaglandin G/H synthase 1 (Homo sapiens) (UniProt P23219); test: Inhibition of COX1 (unknown origin) at 10 uM; outline: as §1
Cytochrome P450 2B6 [5] = molecular target: T3, Cytochrome P450 2B6 (Homo sapiens, UniProt P20813); test: Inhibition of CYP2B6 (unknown origin); format: ADME; outline: as §2
T3 sequence (P20813 whole entry): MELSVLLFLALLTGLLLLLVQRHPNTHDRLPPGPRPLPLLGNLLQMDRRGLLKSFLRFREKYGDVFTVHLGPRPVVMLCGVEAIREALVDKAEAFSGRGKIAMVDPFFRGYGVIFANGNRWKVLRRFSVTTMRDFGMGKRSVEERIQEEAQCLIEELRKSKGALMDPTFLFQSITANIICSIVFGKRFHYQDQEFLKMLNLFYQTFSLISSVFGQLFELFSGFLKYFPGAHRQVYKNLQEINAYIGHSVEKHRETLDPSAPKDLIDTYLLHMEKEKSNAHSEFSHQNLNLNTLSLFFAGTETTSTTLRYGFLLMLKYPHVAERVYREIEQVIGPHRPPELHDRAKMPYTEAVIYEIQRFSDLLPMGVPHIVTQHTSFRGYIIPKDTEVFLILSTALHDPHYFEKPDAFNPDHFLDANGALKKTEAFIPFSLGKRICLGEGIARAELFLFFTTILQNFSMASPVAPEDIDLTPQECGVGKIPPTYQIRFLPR

[6] = AUC in dog at 5 mg/kg, po; format: ADME, organism-based, Canis lupus familiaris; conditions: in vivo
Outline: (§3)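 Rat and dog given single iv dose of 1 mg/kg and oral dose of 5 mg/kg. Oral AUC, Cmax and half-life and iv clearance were derived from plasma levels.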

Cytochrome P450 1A2 [7] = molecular target: T4, Cytochrome P450 1A2 (Homo sapiens, UniProt P05177); test: Inhibition of CYP1A2 (unknown origin) at 10 uM; format: ADME; outline: as §2
T4 sequence (P05177 whole entry): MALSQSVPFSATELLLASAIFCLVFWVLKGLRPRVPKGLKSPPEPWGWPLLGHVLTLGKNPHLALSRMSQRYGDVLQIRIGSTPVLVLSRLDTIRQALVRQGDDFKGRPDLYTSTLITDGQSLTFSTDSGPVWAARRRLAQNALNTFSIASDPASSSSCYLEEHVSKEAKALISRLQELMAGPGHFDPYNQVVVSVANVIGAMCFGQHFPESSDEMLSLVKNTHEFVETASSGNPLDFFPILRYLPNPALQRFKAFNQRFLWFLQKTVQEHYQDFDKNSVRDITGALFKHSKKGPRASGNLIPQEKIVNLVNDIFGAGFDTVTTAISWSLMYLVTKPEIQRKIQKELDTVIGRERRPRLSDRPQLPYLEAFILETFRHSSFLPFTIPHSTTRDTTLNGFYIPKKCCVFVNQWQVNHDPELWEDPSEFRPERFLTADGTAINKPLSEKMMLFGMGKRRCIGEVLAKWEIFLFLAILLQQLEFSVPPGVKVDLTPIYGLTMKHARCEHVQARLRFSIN

[8] = molecular target: D(1A) dopamine receptor (Homo sapiens) (UniProt P21728); test: Inhibition of human dopamine D1 receptor at 10 uM; outline: as §1
[9] = Half life in rat at 5 mg/kg, po; format: ADME, organism-based; conditions: in vivo; outline: as §3
[10] = Cmax in dog at 5 mg/kg, po; format: ADME, organism-based, Canis lupus familiaris; parameters: dose 5 mg/kg, route oral; conditions: in vivo; outline: as §3
Cytochrome P450 2D6 [11] = molecular target: T5, Cytochrome P450 2D6 (Homo sapiens, UniProt P10635); test: Inhibition of CYP2D6 (unknown origin) at 10 uM; format: ADME; outline: as §2
T5 sequence (P10635 whole entry): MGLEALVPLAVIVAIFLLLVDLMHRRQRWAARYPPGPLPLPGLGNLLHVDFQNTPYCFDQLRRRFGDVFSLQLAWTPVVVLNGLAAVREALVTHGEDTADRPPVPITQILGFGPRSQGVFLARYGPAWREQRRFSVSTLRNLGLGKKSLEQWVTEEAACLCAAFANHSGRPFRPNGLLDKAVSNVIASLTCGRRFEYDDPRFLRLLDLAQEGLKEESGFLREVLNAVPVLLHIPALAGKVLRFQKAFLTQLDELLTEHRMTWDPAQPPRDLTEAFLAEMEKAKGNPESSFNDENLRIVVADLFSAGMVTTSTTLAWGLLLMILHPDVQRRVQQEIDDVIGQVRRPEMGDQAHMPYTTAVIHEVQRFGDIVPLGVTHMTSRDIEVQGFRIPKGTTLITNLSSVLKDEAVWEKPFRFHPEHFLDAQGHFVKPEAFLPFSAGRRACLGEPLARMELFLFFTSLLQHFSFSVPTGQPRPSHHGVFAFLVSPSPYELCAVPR

[12] = Clearance in dog at 1 mg/kg, iv; format: ADME, organism-based, Canis lupus familiaris; conditions: in vivo; outline: as §3
[13] = AUC in rat at 5 mg/kg, po; format: ADME, organism-based; conditions: in vivo; outline: as §3
[14] = molecular target: Sodium-dependent noradrenaline transporter (Homo sapiens) (UniProt P23975); test: Inhibition of human norepinephrine transporter at 10 uM
[15] = molecular target: Adrenergic receptor alpha-1 (Rattus norvegicus) (UniProt P15823+P23944+P43140); test: Inhibition of rat adrenergic alpha1 receptor at 10 uM; outline: as §1
[16] = Volume of distribution at steady state in dog at 1 mg/kg, iv or 5 mg/kg, po; format: ADME, organism-based, Canis lupus familiaris; conditions: in vivo, read-out: Vdss
[17] = molecular target: Muscarinic acetylcholine receptor M3 (Homo sapiens) (UniProt P20309); test: Inhibition of human muscarinic M3 receptor at 10 uM; outline: as §1
Cytochrome P450 2C9 [18] = molecular target: T6, Cytochrome P450 2C9 (Homo sapiens, UniProt P11712); test: Inhibition of CYP2C9 (unknown origin); format: ADME; outline: as §2
T6 sequence (P11712 whole entry): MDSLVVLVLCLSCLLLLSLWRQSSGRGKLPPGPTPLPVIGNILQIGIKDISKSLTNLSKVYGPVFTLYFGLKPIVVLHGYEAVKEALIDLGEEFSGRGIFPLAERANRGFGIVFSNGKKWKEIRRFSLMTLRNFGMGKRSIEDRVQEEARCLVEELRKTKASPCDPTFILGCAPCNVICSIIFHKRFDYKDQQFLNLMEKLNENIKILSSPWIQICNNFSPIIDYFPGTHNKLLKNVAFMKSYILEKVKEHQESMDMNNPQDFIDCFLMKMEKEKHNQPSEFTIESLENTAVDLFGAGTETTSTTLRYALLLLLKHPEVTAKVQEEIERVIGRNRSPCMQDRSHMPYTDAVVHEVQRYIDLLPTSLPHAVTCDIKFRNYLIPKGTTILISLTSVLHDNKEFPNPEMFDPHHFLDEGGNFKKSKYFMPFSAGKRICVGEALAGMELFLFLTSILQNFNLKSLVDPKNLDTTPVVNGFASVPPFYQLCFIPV

[19] = molecular target: Prostacyclin receptor (Homo sapiens) (UniProt P43119); test: Inhibition of prostaglandin IP receptor (unknown origin) at 10 uM; outline: as §1
Sequence of Prostacyclin receptor (Homo sapiens) (P43119 whole entry): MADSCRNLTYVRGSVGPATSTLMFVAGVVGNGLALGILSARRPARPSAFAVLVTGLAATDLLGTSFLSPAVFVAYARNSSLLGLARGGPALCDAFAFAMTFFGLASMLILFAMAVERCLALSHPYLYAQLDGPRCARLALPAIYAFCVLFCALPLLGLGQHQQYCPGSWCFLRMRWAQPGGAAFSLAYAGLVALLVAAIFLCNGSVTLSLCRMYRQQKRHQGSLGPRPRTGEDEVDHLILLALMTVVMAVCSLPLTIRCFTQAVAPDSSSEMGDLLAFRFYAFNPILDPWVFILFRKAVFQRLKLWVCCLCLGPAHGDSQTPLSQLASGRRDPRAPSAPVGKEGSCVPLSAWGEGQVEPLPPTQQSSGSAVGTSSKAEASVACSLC

Cytochrome P450 3A4 [20] = molecular target: T2, Cytochrome P450 3A4; test: Inhibition of CYP3A4 (unknown origin) at 10 uM; format: ADME; outline: as §2
[21] = Oral bioavailability in rat at 5 mg/kg; format: ADME, organism-based; conditions: in vivo
[22] = molecular target: D(2) dopamine receptor (Homo sapiens) (UniProt P14416); test: Inhibition of human dopamine D2 short receptor at 10 uM; outline: as §1
Rattus norvegicus [23] = test: Antiinflammatory activity in rat adjuvant induced arthritis model assessed as suppression of Mycobacterium tuberculosis H37 RA induced paw swelling at 30 mg/kg measured from day 11 to 15 relative to vehicle control; format: functional, organism-based
Outline: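 Rat adjuvant-induced arthritis: paw widths measured, then 0.25 mg adjuvant (Mycobacterium tuberculosis H37 RA) in 100 µl mineral oil given intradermally at tail base (day 0). On day 11, width of both paws was re-measured as percent change from day 0, and rats were randomized on this and body weight before dosing. Rats were euthanized day 15 without further dosing and paw width measured.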

[24] = molecular target: Prostaglandin G/H synthase 2 (Homo sapiens) (UniProt P35354); test: Inhibition of COX2 (unknown origin) at 10 uM; outline: as §1
Cytochrome P450 2D6 [25] = molecular target: T5, Cytochrome P450 2D6; test: Inhibition of CYP2D6 (unknown origin); format: ADME; outline: as §2
[26] = molecular target: L-type calcium channel dihydropyridine binding site (Homo sapiens, UniProt O60840+Q01668+Q13698+Q13936); test: Inhibition of L-type calcium channel dihydropyridine binding site (unknown origin) at 10 uM; format: protein assay; outline: as §1
Rattus norvegicus [27] = test: Antiinflammatory activity in orally dosed rat MIA model assessed as inhibition of differential weight bearing measured 30 mins post dose by incapacitance test; format: functional, organism-based
Outline: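 MIA 0.3 mg in 50 µL saline injected into right knee and saline into left knee of rats on day 0. Day 12: randomized, single oral dose in 10% acacia in water plus 0.05% antifoam at 0.3–10 mg/kg, with diclofenac 5 mg/kg. Hind-limb weight distribution measured by incapacitance tester 30 min post dose. n = 5/group, Dunnett's test versus vehicle.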

[28] = molecular target: L-type calcium channel verapamil binding site (Homo sapiens, UniProt O60840+Q01668+Q13698+Q13936); test: Inhibition of L-type calcium channel verapamil binding site (unknown origin) at 10 uM; format: protein assay; outline: as §1
[29] = molecular target: Muscarinic acetylcholine receptor M2 (Homo sapiens) (UniProt P08172); test: Inhibition of human muscarinic M2 receptor at 10 uM; outline: as §1
Cytochrome P450 2C19 [30] = molecular target: T7, Cytochrome P450 2C19 (Homo sapiens, UniProt P33261); test: Inhibition of CYP2C19 (unknown origin) at 10 uM; format: ADME; outline: as §2
T7 sequence (P33261 whole entry): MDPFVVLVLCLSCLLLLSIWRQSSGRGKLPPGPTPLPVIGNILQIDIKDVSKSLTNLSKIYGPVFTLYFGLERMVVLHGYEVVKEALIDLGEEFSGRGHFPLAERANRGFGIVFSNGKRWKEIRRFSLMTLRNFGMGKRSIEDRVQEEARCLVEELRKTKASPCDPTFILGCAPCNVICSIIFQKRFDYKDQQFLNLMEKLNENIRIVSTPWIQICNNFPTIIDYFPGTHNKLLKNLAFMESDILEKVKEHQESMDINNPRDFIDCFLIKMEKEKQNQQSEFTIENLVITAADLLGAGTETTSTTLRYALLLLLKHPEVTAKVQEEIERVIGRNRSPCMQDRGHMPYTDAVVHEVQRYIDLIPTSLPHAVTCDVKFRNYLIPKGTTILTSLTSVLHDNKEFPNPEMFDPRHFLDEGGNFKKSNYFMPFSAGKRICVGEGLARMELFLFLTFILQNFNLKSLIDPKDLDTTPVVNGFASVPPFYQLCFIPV

[31] = molecular target: Voltage-gated inwardly rectifying potassium channel KCNH2 (Homo sapiens, UniProt Q12809); test: Inhibition of human ERG up to 100 uM by [H3]-astemizole binding assay
Outline: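 hERG activity measured as displacement of [3H]-astemizole binding, compound tested up to 100 µM.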

[32] = Oral bioavailability in dog at 5 mg/kg; format: ADME, organism-based, Canis lupus familiaris; conditions: in vivo
Cytochrome P450 2C8 [33] = molecular target: T8, Cytochrome P450 2C8 (Homo sapiens, UniProt P10632); test: Inhibition of CYP2C8 (unknown origin); format: ADME; outline: as §2
T8 sequence (P10632 whole entry): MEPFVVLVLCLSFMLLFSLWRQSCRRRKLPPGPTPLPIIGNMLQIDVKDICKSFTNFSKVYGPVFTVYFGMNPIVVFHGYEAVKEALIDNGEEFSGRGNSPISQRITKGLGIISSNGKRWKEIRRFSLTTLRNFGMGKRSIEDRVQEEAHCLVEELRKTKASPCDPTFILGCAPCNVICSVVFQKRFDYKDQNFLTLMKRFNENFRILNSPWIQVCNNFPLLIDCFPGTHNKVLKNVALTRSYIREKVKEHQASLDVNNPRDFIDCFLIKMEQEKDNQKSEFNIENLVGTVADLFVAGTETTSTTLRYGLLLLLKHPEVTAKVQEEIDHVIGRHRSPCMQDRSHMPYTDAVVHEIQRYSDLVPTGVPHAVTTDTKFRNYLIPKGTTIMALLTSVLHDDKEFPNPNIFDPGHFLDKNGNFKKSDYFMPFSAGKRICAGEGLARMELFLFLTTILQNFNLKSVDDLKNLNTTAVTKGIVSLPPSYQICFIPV

[34] = molecular target: Acetylcholinesterase (Homo sapiens) (UniProt P22303); test: Inhibition of human acetylcholinesterase at 10 uM
[35] = molecular target: Mu-type opioid receptor (Homo sapiens) (UniProt P35372); test: Inhibition of human Mu-type opioid receptor 10 uM; outline: as §1
Sequence of Mu-type opioid receptor (Homo sapiens) (P35372 whole entry): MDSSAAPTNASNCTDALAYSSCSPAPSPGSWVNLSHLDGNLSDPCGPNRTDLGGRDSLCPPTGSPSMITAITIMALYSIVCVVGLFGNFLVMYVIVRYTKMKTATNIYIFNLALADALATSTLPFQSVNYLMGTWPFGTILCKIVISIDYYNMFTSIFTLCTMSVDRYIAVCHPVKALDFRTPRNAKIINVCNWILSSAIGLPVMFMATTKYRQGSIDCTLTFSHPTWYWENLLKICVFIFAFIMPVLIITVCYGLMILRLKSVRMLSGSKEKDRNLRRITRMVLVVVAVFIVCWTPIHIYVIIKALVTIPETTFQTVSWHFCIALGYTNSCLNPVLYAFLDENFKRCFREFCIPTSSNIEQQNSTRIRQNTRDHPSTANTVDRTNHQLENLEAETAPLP

Cytochrome P450 2C19 [36] = molecular target: T7, Cytochrome P450 2C19; test: Inhibition of CYP2C19 (unknown origin); format: ADME; outline: as §2
[37] = Cmax in rat at 5 mg/kg, po; format: ADME, organism-based; parameters: dose 5 mg/kg, route oral; conditions: in vivo; outline: as §3
[38] = Half life in dog at 5 mg/kg, po; format: ADME, organism-based, Canis lupus familiaris; conditions: in vivo; outline: as §3
Cytochrome P450 1A2 [39] = molecular target: T4, Cytochrome P450 1A2; test: Inhibition of CYP1A2 (unknown origin); format: ADME; outline: as §2
Cytochrome P450 2C8 [40] = molecular target: T8, Cytochrome P450 2C8; test: Inhibition of CYP2C8 (unknown origin) at 10 uM; format: ADME; outline: as §2
[41] = Volume of distribution at steady state in rat at 1 mg/kg, iv or 5 mg/kg, po; format: ADME, organism-based; conditions: in vivo, read-out: Vdss
[42] = molecular target: Prostaglandin D2 receptor (Homo sapiens) (UniProt Q13258); test: Inhibition of prostaglandin DP1 receptor (unknown origin) at 10 uM; outline: as §1
[43] = molecular target: Beta-2 adrenergic receptor (Homo sapiens) (UniProt P07550); test: Inhibition of human adrenergic beta2 receptor at 10 uM; outline: as §1
[44] = Aqueous solubility of compound at pH 6 at 2 mM after 20 hrs by HPLC; format: physicochemical; conditions: aqueous medium
Outline: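 Samples in DMSO dried 12 h, then redissolved at pH 6 at a 2 mM target concentration. Stirred 20 h, filtered through 0.7 µm GF filter. Filtrate concentration measured by HPLC against a DMSO standard curve.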

Cytochrome P450 2C9 [45] = molecular target: T6, Cytochrome P450 2C9; test: Inhibition of CYP2C9 (unknown origin) at 10 uM; format: ADME; outline: as §2
[46] = molecular target: Adrenergic receptor alpha-2 (Rattus norvegicus) (UniProt P22086+P19328+P22909); test: Inhibition of rat adrenergic alpha2 receptor at 10 uM; outline: as §1
[47] = molecular target: L-type calcium channel diltiazem binding site (Homo sapiens, UniProt O60840+Q01668+Q13698+Q13936); test: Inhibition of L-type calcium channel diltiazem binding site (unknown origin) at 10 uM; format: protein assay; outline: as §1
Cytochrome P450 2B6 [48] = molecular target: T3, Cytochrome P450 2B6; test: Inhibition of CYP2B6 (unknown origin) at 10 uM; format: ADME; outline: as §2
[49] = molecular target: Beta-1 adrenergic receptor (Homo sapiens) (UniProt P08588); test: Inhibition of human adrenergic beta1 receptor at 10 uM; outline: as §1
[50] = Clearance in rat at 1 mg/kg, iv; format: ADME, organism-based; conditions: in vivo; outline: as §3
[51] = molecular target: Thromboxane A2 receptor (Homo sapiens) (UniProt P21731); test: Inhibition of prostaglandin TP receptor (unknown origin) at 10 uM; outline: as §1
[52] = molecular target: Histamine H1 receptor (Homo sapiens) (UniProt P35367); test: Inhibition of human histamine H1 receptor at 10 uM; outline: as §1
[53] = molecular target: T1, Prostaglandin E2 receptor EP4 subtype; test: Antagonist activity against EP4 in human whole blood assessed as reversal of PGE2-mediated suppression of LPS-induced TNF-alpha production preincubated for 30 mins followed by LPS stimulation measured after 20 to 24 hrs by enzyme immunoassay; format: tissue-based
Outline: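 Pooled blood from donors free of NSAIDs or celecoxib for 48 h and of glucocorticoids for 2 weeks. Blood pretreated 30 min at 37 °C, 5% CO2 with compound in DMSO (7-point curve, triplicate). LPS […] ± 10 nM PGE2 (final) added, then incubated 20–24 h. Plasma TNFα read at A450-A650. IC50 from sigmoidal nonlinear fit; geometric mean of independent runs.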

Cc1ccc(N2CCC(C)(O)CC2)nc1C(=O)Nc1c(C)ccc(C(=O)O)c1C
IC50 [1]: 0.0879 µM

Cc1ccc(N2CCC(O)CC2)nc1C(=O)Nc1c(C)cc(C(=O)O)cc1C
inhibition [2]: inactive
IC50 (Cytochrome P450 3A4 [3]): > 10 µM
inhibition [4]: inactive
IC50 (Cytochrome P450 2B6 [5]): > 10 µM
AUC [6]: 6320 ng·h/mL
inhibition (INH) (Cytochrome P450 1A2 [7]): Not Active
inhibition [8]: 14%
half-life [9]: 5.1 h
Cmax [10]: 1870 ng/mL
inhibition (INH) (Cytochrome P450 2D6 [11]): Not Active
clearance [12]: 10 mL/min/kg
AUC [13]: 9670 ng·h/mL
inhibition [14]: 7%
inhibition [15]: -8%
Vd [16]: 1.73 L/kg
inhibition [17]: 0%
IC50 (Cytochrome P450 2C9 [18]): > 10 µM
inhibition [19]: inactive
inhibition (INH) (Cytochrome P450 3A4 [20]): Not Active
bioavailability [21]: 34%
inhibition [22]: 5%
Activity (Rattus norvegicus [23]): Active
inhibition [24]: inactive
IC50 (Cytochrome P450 2D6 [25]): > 10 µM
inhibition at 10 µM [26]: -39%
Activity (Rattus norvegicus [27]): Dose-dependent effect
inhibition at 10 µM [28]: 1%
inhibition [29]: 6%
inhibition (INH) (Cytochrome P450 2C19 [30]): Not Active
inhibition (INH) [31]: Not Active
bioavailability [32]: 75%
IC50 (Cytochrome P450 2C8 [33]): > 10 µM
inhibition [34]: 7%
inhibition [35]: -8%
IC50 (Cytochrome P450 2C19 [36]): > 10 µM
Cmax [37]: 3100 ng/mL
half-life [38]: 5.1 h
IC50 (Cytochrome P450 1A2 [39]): > 10 µM
inhibition (INH) (Cytochrome P450 2C8 [40]): Not Active
Vd [41]: 0.34 L/kg
inhibition [42]: inactive
inhibition [43]: -2%
solubility at 20 h, 2000 µM [44]: 762 µg/mL (≈ 1990 µM)
inhibition (INH) (Cytochrome P450 2C9 [45]): Not Active
inhibition [46]: -4%
inhibition at 10 µM [47]: -23%
inhibition (INH) (Cytochrome P450 2B6 [48]): Not Active
inhibition [49]: 3%
clearance [50]: 3 mL/min/kg
inhibition [51]: inactive
inhibition [52]: -3%

Cc1ccc(N2CCC(O)CC2)nc1C(=O)Nc1c(C)ccc(C(=O)O)c1C
IC50 [53]: 1.45 µM
solubility at 20 h, 2000 µM [44]: 784 µg/mL (≈ 2040 µM)
IC50 [1]: 0.0195 µM
